The values that follow come from ChEMBL document CHEMBL1154831, “Synthesis, characterization and biological activity of some new 1,3,4-oxadiazole bearing 2-flouro-4-methoxy phenyl moiety” (2010).

Common to all, as to format: functional
One experiment deals with Escherichia coli. In words: Antimicrobial activity against Escherichia coli after 16 to 18 hrs by serial dilution method. An outline of the steps: (§1)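 Serial dilutions of each compound, each inoculated with one standard drop of the prepared test culture. Incubation was 16–18 h at 37 °C. MIC was read as the highest dilution giving clear fluid with no turbidity.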
The next experiment relates to Pseudomonas aeruginosa. In words: Antimicrobial activity against Pseudomonas aeruginosa after 16 to 18 hrs by serial dilution method. The gist of the method: as §1
A further experiment has as its system Candida albicans. In words: Antimicrobial activity against Candida albicans after 16 to 18 hrs by serial dilution method. An outline of the steps: as §1
The next experiment concerns Staphylococcus aureus. In words: Antimicrobial activity against Staphylococcus aureus after 16 to 18 hrs by serial dilution method. The gist of the method:
as §1

A further experiment deals with Bacillus subtilis. Briefly: Antimicrobial activity against Bacillus subtilis after 16 to 18 hrs by serial dilution method. An outline of the steps:
as §1

SMILES strings stand for the structures. In brackets after ≈: the same amount, converted by molar mass.

What is called MIC is the least concentration at which growth counts as inhibited. Turning to `COc1ccc(-c2nnc(-c3cc(Cl)ccc3Br)o2)c(F)c1`, the minimum inhibitory concentration (MIC) against Escherichia coli turned out to be 6 µg/mL (≈ 15.6 µM); against Pseudomonas aeruginosa it was 6 µg/mL (≈ 15.6 µM); in the experiment on Candida albicans, 3 µg/mL (≈ 7.82 µM); in the experiment on Staphylococcus aureus, 6 µg/mL (≈ 15.6 µM); with Bacillus subtilis, 6 µg/mL (≈ 15.6 µM).

Regarding `COc1ccc(-c2nnc(-c3cnc4ccccc4c3)o2)c(F)c1`, the minimal inhibitory concentration (MIC) against Escherichia coli, against Pseudomonas aeruginosa, against Candida albicans, against Staphylococcus aureus and with Bacillus subtilis was 6 µg/mL (≈ 18.7 µM) throughout.

Turning to `COc1ccc(-c2nnc(-c3cc(C)on3)o2)c(F)c1`, the minimum inhibitory concentration (MIC) against Escherichia coli was determined as 6 µg/mL (≈ 21.8 µM); against Pseudomonas aeruginosa, 6 µg/mL (≈ 21.8 µM); in the experiment on Candida albicans, 3 µg/mL (≈ 10.9 µM); in the experiment with Staphylococcus aureus, 12.5 µg/mL (≈ 45.4 µM); in the experiment on Bacillus subtilis, 12.5 µg/mL (≈ 45.4 µM).

For the molecule `COc1ccc(-c2nnc(-c3ccc([N+](=O)[O-])c(F)c3)o2)c(F)c1`, the minimal inhibitory concentration (MIC) in the experiment on Escherichia coli, with Pseudomonas aeruginosa, in the experiment with Candida albicans, in the experiment with Staphylococcus aureus and against Bacillus subtilis was 6 µg/mL (≈ 18 µM) each time.

With `COc1ccc(-c2nnc(-c3cccc(Br)c3C)o2)c(F)c1`, the minimum inhibitory concentration (MIC) in the experiment with Escherichia coli was found to be 3 µg/mL (≈ 8.26 µM); against Pseudomonas aeruginosa, 3 µg/mL (≈ 8.26 µM); against Candida albicans, 6 µg/mL (≈ 16.5 µM); in the experiment on Staphylococcus aureus, 6 µg/mL (≈ 16.5 µM); with Bacillus subtilis it was 6 µg/mL (≈ 16.5 µM).

On to `COc1ccc(-c2nnc(-c3ccc(F)c(F)c3F)o2)c(F)c1`, for which the minimal inhibitory concentration (MIC) in the experiment with Escherichia coli is 3 µg/mL (≈ 9.25 µM); in the experiment with Pseudomonas aeruginosa, 3 µg/mL (≈ 9.25 µM); against Candida albicans it was 6 µg/mL (≈ 18.5 µM); in the experiment with Staphylococcus aureus, 6 µg/mL (≈ 18.5 µM); against Bacillus subtilis, 6 µg/mL (≈ 18.5 µM).

As to `COc1ccc(-c2nnc(-c3ccccc3C(F)(F)F)o2)c(F)c1`, the minimum inhibitory concentration (MIC) with Escherichia coli, against Pseudomonas aeruginosa, with Candida albicans, in the experiment on Staphylococcus aureus and against Bacillus subtilis was 6 µg/mL (≈ 17.7 µM) in each case.

Consider `COc1ccc(-c2nnc(-c3c([N+](=O)[O-])ccc(F)c3F)o2)c(F)c1`, for which the MIC in the experiment with Escherichia coli was found to be 12.5 µg/mL (≈ 35.6 µM); against Pseudomonas aeruginosa, 6 µg/mL (≈ 17.1 µM); with Candida albicans it was 6 µg/mL (≈ 17.1 µM); against Staphylococcus aureus it was 6 µg/mL (≈ 17.1 µM); against Bacillus subtilis, 6 µg/mL (≈ 17.1 µM).

For `COc1ccc(-c2nnc(-c3ccc(F)cc3)o2)c(F)c1`, the minimal inhibitory concentration (MIC) against Escherichia coli was 12.5 µg/mL (≈ 43.4 µM); with Pseudomonas aeruginosa, 6 µg/mL (≈ 20.8 µM); against Candida albicans, 6 µg/mL (≈ 20.8 µM); with Staphylococcus aureus it was 6 µg/mL (≈ 20.8 µM); with Bacillus subtilis it was 6 µg/mL (≈ 20.8 µM).

As for `COc1ccc(-c2nnc(-c3cc(F)cc(F)c3)o2)c(F)c1`, the minimal inhibitory concentration (MIC) against Escherichia coli, in the experiment on Pseudomonas aeruginosa, against Candida albicans, against Staphylococcus aureus and in the experiment with Bacillus subtilis was 6 µg/mL (≈ 19.6 µM) throughout.

Consider `COc1ccc(-c2nnc(-c3cccc(C#N)c3)o2)c(F)c1`, for which the MIC in the experiment with Escherichia coli, in the experiment with Pseudomonas aeruginosa, in the experiment with Candida albicans, against Staphylococcus aureus and against Bacillus subtilis was 6 µg/mL (≈ 20.3 µM) in each case.

For `COc1ccc(-c2nnc(-c3cccc(C)c3C)o2)c(F)c1`, the MIC was 6 µg/mL (≈ 20.1 µM) in the experiment on Escherichia coli; 12.5 µg/mL (≈ 41.9 µM) in the experiment on Pseudomonas aeruginosa; 6 µg/mL (≈ 20.1 µM) against Candida albicans; 6 µg/mL (≈ 20.1 µM) in the experiment with Staphylococcus aureus; 6 µg/mL (≈ 20.1 µM) in the experiment on Bacillus subtilis.

For the molecule `COc1ccc(-c2nnc(-c3ccc(Cl)nc3)o2)c(F)c1`, the minimal inhibitory concentration (MIC) was found to be 6 µg/mL (≈ 19.6 µM) in the experiment with Escherichia coli; 12.5 µg/mL (≈ 40.9 µM) against Pseudomonas aeruginosa; 6 µg/mL (≈ 19.6 µM) against Candida albicans; 12.5 µg/mL (≈ 40.9 µM) in the experiment on Staphylococcus aureus; 6 µg/mL (≈ 19.6 µM) in the experiment on Bacillus subtilis.

In the case of `OC(Cn1cncn1)(Cn1cncn1)c1ccc(F)cc1F` [FLUCONAZOLE], in the experiment on Candida albicans, the MIC came to 6 µg/mL (≈ 19.6 µM).

With `NC(=O)N/N=C/c1ccc([N+](=O)[O-])o1` [NITROFURAZONE], the minimal inhibitory concentration (MIC) with Escherichia coli was 6 µg/mL (≈ 30.3 µM); in the experiment with Pseudomonas aeruginosa, 12.5 µg/mL (≈ 63.1 µM); in the experiment on Staphylococcus aureus, 12.5 µg/mL (≈ 63.1 µM); against Bacillus subtilis it was 12.5 µg/mL (≈ 63.1 µM).
